Results from ChEMBL document CHEMBL1137704, “Photodynamic inactivation of Candida albicans sensitized by tri- and tetra-cationic porphyrin derivatives” (Eur J Med Chem, 2009).
The source made the active and inactive calls. The rule behind the calls is not given here.

How the values were obtained:
Candida albicans [1] = assay: Drug uptake in Candida albicans PC31 at 10^6 CFU/ml cellular density assessed per 10^6 cells at 1 uM after 30 mins by fluorescence emission analysis; assay type: ADME, organism-based; settings: in vivo, 0.5 h
How it was run: (§1)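 Stationary-phase yeast (overnight Sabouraud broth, 37 °C) washed into 10 mM PBS pH 7.0, 2 mL suspensions incubated with sensitizer in the dark at 37 °C. Cells pelleted, resuspended in 2% aqueous SDS, kept overnight at 4 °C, sonicated 30 min. Porphyrin quantified by fluorescence (exc 418, em 650 nm) against SDS calibration standards, normalized to total cell number. Three separate experiments.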

Candida albicans [2] = assay: Drug uptake in Candida albicans PC31 at 10^7 CFU/ml cellular density assessed per 10^6 cells at 5 uM after 30 mins by fluorescence emission analysis; assay type: ADME, organism-based; settings: in vivo, 0.5 h; how it was run: as §1
Candida albicans [3] = assay: Phototoxicity against Candida albicans PC31 in PBS at 10^6 CFU/ml cellular density assessed as cellular inactivation at 5 uM after 30 mins irradiated with visible light for 5 mins; assay type: functional
How it was run: (§2)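 Overnight stationary-phase cells in 10 mM PBS pH 7.0 (2 mL) were dark-incubated with porphyrin for 30 min at 37 °C, then exposed to a 150 W slide-projector lamp filtered through 2.5 cm of water. Dark and light-only controls were included. Survivors were counted as CFU after serial dilution, plating in triplicate on Sabouraud agar and ~48 h at 37 °C. Three separate experiments.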

Candida albicans [4] = assay: Drug uptake in Candida albicans PC31 at 10^6 CFU/ml cellular density assessed per 10^6 cells at 5 uM after 30 mins by fluorescence emission analysis; assay type: ADME, organism-based; settings: in vivo, 0.5 h; how it was run: as §1
Candida albicans [5] = assay: Phototoxicity against Candida albicans PC31 in PBS at 10^7 CFU/ml cellular density assessed as cellular inactivation at 5 uM after 30 mins irradiated with visible light for 30 mins; assay type: functional; how it was run: as §2
Candida albicans [6] = assay: Drug uptake in Candida albicans PC31 at 10^8 CFU/ml cellular density assessed per 10^6 cells at 5 uM after 30 mins by fluorescence emission analysis; assay type: ADME, organism-based; settings: in vivo, 0.5 h; how it was run: as §1
Candida albicans [7] = assay: Phototoxicity against Candida albicans PC31 in PBS at 10^6 CFU/ml cellular density assessed as cellular inactivation at 5 uM after 30 mins irradiated with visible light for 30 mins; assay type: functional; how it was run: as §2
Candida albicans [8] = assay: Phototoxicity against Candida albicans PC31 in PBS at 10^6 CFU/ml cellular density at 5 uM after 30 mins in dark at 37 deg C; assay type: functional, organism-based; how it was run: as §2
Candida albicans [9] = assay: Phototoxicity against Candida albicans PC31 in PBS at 10^6 CFU/ml cellular density pretreated for 30 mins irradiated with visible light for 15 mins; assay type: functional, organism-based; how it was run: as §2

SMILES | Drug uptake (Candida albicans [1]) | Drug uptake (Candida albicans [2]) | Activity (Candida albicans [3]) | Drug uptake (Candida albicans [4]) | Activity (Candida albicans [5]) | Drug uptake (Candida albicans [6]) | Activity (Candida albicans [7]) | Activity (Candida albicans [8]) | Activity (Candida albicans [9])
C[N+](C)(C)c1ccc(-c2c3nc(c(-c4ccc([N+](C)(C)C)cc4)c4ccc([nH]4)c(-c4ccc([N+](C)(C)C)cc4)c4nc(c(-c5ccc(C(F)(F)F)cc5)c5ccc2[nH]5)C=C4)C=C3)cc1.[I-].[I-].[I-] | 0.32 nmol | 0.12 nmol | 99.99% | 1.48 nmol | 99.9% | 0.01 nmol | >99.9994% |  | 
O=S(=O)([O-])c1ccc(-c2c3nc(c(-c4ccc(S(=O)(=O)[O-])cc4)c4ccc([nH]4)c(-c4ccc(S(=O)(=O)[O-])cc4)c4ccc([nH]4)c(-c4ccc(S(=O)(=O)[O-])cc4)c4nc2C=C4)C=C3)cc1.[Na+].[Na+].[Na+].[Na+] | 0.03 nmol |  |  |  |  |  | inactive | inactive | Dose-dependent effect
